# PubChem BioAssay AID1656 (Sanford-Burnham Center for Chemical Genomics, 2009)
# Among all 240,000 compounds or so, about 950 (0.4%) were called active.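 Rule for the calls: active = lipid droplet intensity inhibited by at least 50%, with more than 500 cells counted; inconclusive = wells with under 300 cells, treated as cytotoxic; inactive = the rest.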 What follows is part of a selection rich in actives, with near analogues and random picks from the rest.
# Test: oleate-induced lipid droplet accumulation in AML12 cells – imaging, high-throughput imaging, BODIPY stain, primary screen (AID 1656);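 for cell count: cells counted across two imaged fields per well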
# Conditions: AML12 mouse hepatocytes, oleate lipid droplets, at 6.5 µM; cell count: measured here: cell count, cytotoxicity flag; inhibition: stronger effect = higher value
# Outline: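 Assay system: AML12 hepatocytes (mouse) / Also added: 100 µM oleic acid challenge / Times: overnight treatment with compound plus oleate / Detection: high-content imaging of BODIPY-stained droplets and DAPI nuclei / Evaluation: % inhibition of lipid droplet signal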
SMILES,cell count [cells],inhibition
CCOc1ccc(CCNC(=O)CCc2nnc3ccc(N4CCCC4)nn23)cc1OCC,752,69.5% (active)
COc1ccc(CCNC(=O)CCCCCNC(=O)N2CCn3c2nc2ccccc23)cc1OC,692,0.7% (inactive)
CC(NC(=O)c1cccc2ccccc12)c1ccc2c(c1)CCCC2 (configuration not stated),688,57.9% (active)
CCOC(=O)[C@H]1[C@H]2COc3cc(OC)ccc3[C@@H]2N2C(=O)N(c3ccc(Br)cc3)C(=O)[C@@]12C,831,-8.9% (inactive)
COc1ccc(CCNC(=O)c2ccccc2OCc2ccccc2)cc1,773,-18.7% (inactive)
CCCCN1C(=O)/C(=C/C=C2/C=Cc3ccccc3N2CC)SC1=S,734,56.1% (active)
COc1ccc(NC(=O)NCCN2CCN(c3ccc(C)cc3)CC2)c(Cl)c1,800,-0.4% (inactive)
Cc1cccn2c(=O)c(/C=C(\C#N)C(N)=O)c(N3CCCCCC3)nc12,788,1.2% (inactive)
COc1ccc(CCNC(=O)CS(=O)(=O)Cc2nc(-c3ccc(C)cc3)oc2C)cc1OC,750,11.2% (inactive)
N#C/C(=C\c1ccccc1C(F)(F)F)C(=O)Nc1ccccc1F,614,1.8% (inactive)
CCc1ccc(NC(=O)C(C)OC(=O)/C=C/c2cccc([N+](=O)[O-])c2)cc1 (configuration not stated),651,60% (active)
CCOC(=O)C1=C(C)OC(N)=C(C#N)C1c1cncc(-c2ccc(F)cc2)c1 (configuration not stated),619,-2.2% (inactive)
COc1cccc(N(CC(=O)NC2CCCCCC2)S(=O)(=O)c2ccccc2)c1,750,2.3% (inactive)
O=C(NCCCN1CCCC1=O)C(=O)NCC1OCCN1S(=O)(=O)c1ccc(Br)cc1 (configuration not stated),666,-6.7% (inactive)
C=C(C)Cn1c(N2CCCC2)nc2c1c(=O)[nH]c(=O)n2C,632,-2.2% (inactive)
CC1(C)CC(=O)C(N=Nc2c(F)cccc2F)=C(O)C1,713,8.6% (inactive)
COc1ccccc1CCNS(=O)(=O)c1cc2c3c(c1)C(C)C(=O)N3CCC2 (configuration not stated),707,-4% (inactive)
Cc1sc2nc(SCCO)n(-c3ccccc3)c(=O)c2c1C,835,-15% (inactive)
Cc1c(C(=O)NCC(c2ccco2)N2CCCC2)oc2ccc(Cl)cc12 (configuration not stated),736,2.8% (inactive)
CC(C)c1ccc2oc(=O)cc(CN3CCN(Cc4ccccc4)CC3)c2c1,850,-0.8% (inactive)
CSCCC(NS(=O)(=O)c1ccccc1F)C(=O)N1CC=C(c2ccccc2)CC1 (configuration not stated),678,-35.6% (inactive)
